SUMO1-SIM PPI – modulators of SUMO1 protein-protein interactions, primary screen, biochemical, uHTS; SUMO1 binding to a labelled peptide, TR-FRET, 1 h; inhibition, % at 20 µM; hit rate 0.33% among 360,000; in the data active = inhibition above about 37%
Scp1 inh – Scp-1 phosphatase inhibitors, primary screen, biochemical, colorimetric, uHTS. Carboxy-terminal domain RNA polymerase II polypeptide A small phosphatase 1 (Homo …. Recombinant Scp1, phosphopeptide, malachite green phosphate absorbance. inhibition, % at 20 µM. hit rate 0.88% among 340,000;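 active = inhibition above about 50% at 20 µM, limit read from the data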
Target sequence (Q9GZU7 76-261 limits assumed): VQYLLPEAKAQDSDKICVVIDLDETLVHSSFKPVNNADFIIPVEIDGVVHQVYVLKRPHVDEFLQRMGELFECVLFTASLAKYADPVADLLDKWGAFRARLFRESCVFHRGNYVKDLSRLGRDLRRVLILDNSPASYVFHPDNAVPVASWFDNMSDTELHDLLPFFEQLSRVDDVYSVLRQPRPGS
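Times: enzyme reaction 45 min at room temperature, colour 5 min, stabilisation 30 min. Material: SCP-1 catalytic fragment, aa 76-261. Medium: Acidic Tris acetate buffer with magnesium and detergent. Signal: colorimetric free-phosphate detection, absorbance 630 nm. Read-out basis: % inhibition of SCP-1 phosphate liberation. Reagent: Phosphorylated 17-residue peptide substrate.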
STEP inh – STEP phosphatase inhibitors, primary screen, biochemical, fluorescence intensity, uHTS; recombinant STEP, OMFP fluorogenic substrate; inhibition, % at 20 µM; Tyrosine-protein phosphatase non-receptor type 5 (Homo sapiens), P54829; hit rate 0.25% among 360,000;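 active = inhibition at 20 µM, scaled per plate between control wells, above about 37%, limit read from the data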
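System: STEP (striatal-enriched tyrosine phosphatase) enzyme, cell-free; medium: Bis-Tris pH 6.0 buffer with DTT, detergent; dosing: 20 µM, 1% DMSO; times: reaction 20 min, ambient temperature; detection: fluorescence, 480/540 nm; read-out basis: normalized % inhibition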
Casp6 inh – human caspase-6 inhibitors, primary screen, biochemical, VEID-R110 fluorescence, single point, set 2 | hit rate 0.53% among 350,000 | P55212 | AID 686996, 2013 | purified caspase-6, Z-VEID-R110 cleavage fluorescence | inhibition, % at 12.5 µM;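 active = mean inhibition across replicates at least about 35%, with every replicate also reaching that limit, limit read from the data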
Target sequence (P55212 24-179 limits assumed): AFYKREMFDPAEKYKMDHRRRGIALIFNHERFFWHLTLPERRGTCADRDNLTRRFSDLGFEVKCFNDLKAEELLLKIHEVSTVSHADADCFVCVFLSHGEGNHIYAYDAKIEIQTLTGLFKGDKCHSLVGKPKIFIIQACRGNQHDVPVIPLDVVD
Target sequence (P55212 194-293 limits assumed): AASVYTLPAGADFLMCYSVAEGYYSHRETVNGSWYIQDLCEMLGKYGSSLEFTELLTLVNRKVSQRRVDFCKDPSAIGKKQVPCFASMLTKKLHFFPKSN
LMPTP inh – LMPTP phosphatase inhibitors, primary screen, biochemical, fluorescence intensity, uHTS; Low molecular weight phosphotyrosine protein phosphatase (Homo sapiens), P24666; recombinant LMPTP-A, OMFP fluorogenic substrate; inhibition, % at 20 µM; hit rate 0.22% among 360,000;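 active = compounds that cut the enzyme signal by at least half of the control window in the single-dose screen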
Target sequence (P24666 whole entry, looked up): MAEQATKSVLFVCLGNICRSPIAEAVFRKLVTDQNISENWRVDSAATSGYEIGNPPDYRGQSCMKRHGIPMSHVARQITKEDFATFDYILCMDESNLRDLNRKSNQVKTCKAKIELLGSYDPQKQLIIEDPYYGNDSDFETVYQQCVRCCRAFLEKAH
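Test system: LMPTP-A phosphatase enzyme; input: 0.625 nM LMPTP-A final; reagent: OMFP substrate, 400 µM final; compound dosing: 20 µM single dose, 3% DMSO; incubation: 50 min dark incubation at room temperature; measured by: endpoint fluorescence intensity from OMFP dephosphorylation; measure: % inhibition relative to no-enzyme and uninhibited control wells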
DNMT1 inh – human DNMT1 methyltransferase inhibitors, primary screen, biochemical, molecular beacon, fluorescence, HinP1I cleavage, uHTS; inhibition (reported as % activation of signal), % at 10 µM; hit rate 0.83% among 360,000; in the data active = inhibition above about 50%
Scp1 confirm – Scp-1 phosphatase inhibitors, retest, confirmation, biochemical, colorimetric, single concentration. recombinant SCP-1 catalytic domain, phosphate release, malachite green absorbance. inhibition, % at 20 µM. hit rate 61% among 2,500. shares compounds with Scp1 inh
MG interference – colorimetric readout interference by compounds, confirmation, artefact control for Scp-1 inhibitor project, biochemical, single concentration; 2,500 tested, under 10 active; shares compounds with Scp1 inh; Colorimetric interference counterscreen, malachite green absorbance 630 nm; apparent inhibition (interference), % at 20 µM;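 also: compounds added after enzyme reaction finished so only phosphate colour detection is probed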
Scp-1 Tm shift – Scp-1 binding by thermal shift, confirmation, orthogonal assay for Scp-1 inhibitor project, biophysical, differential scanning fluorimetry. hit rate 25% among 1,500. thermal shift relative to vanadate control, % at 40 µM. shares compounds with Scp1 inh. Recombinant SCP1, Sypro Orange thermal shift Tm. AID 540329, 2011;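 active = substances whose mean melting-temperature shift, as a percentage of the reference inhibitor's shift, reaches about 5.3%, limit read from the data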
Numbers stand for hits; - = inactive; . = not tested or not shown. An excerpt weighted towards active compounds, which were near 1.7% of everything screened.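 The calls were made as follows, unless noted: active = inhibition of at least 30% at 20 µM; inactive = the rest.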

SMILES | SUMO1-SIM PPI | Scp1 inh | STEP inh | Casp6 inh | LMPTP inh | DNMT1 inh | Scp1 confirm | MG interference | Scp-1 Tm shift
Cc1cc(=O)oc2cc(NC(=O)c3cc(F)ccc3F)ccc12 | - | 86 | - | - | - | - | 62 | - | -
O=C1CC[C@H](O)CCN1[C@H](CSc1ccccc1)Cc1ccccc1 | - | - | - | - | - | - | . | . | .
Cn1cc(/C=N/NC(=O)c2cccc([N+](=O)[O-])c2)c2ccccc21 | - | - | - | . | - | - | . | . | .
COc1ccc(NC(=O)CN(c2ccccc2)S(=O)(=O)N(C)C)cc1OC | - | 76 | - | . | - | - | 69 | - | -
COc1ccc(S(=O)(=O)N(C)C[C@@H]2Oc3ccc(NC(=O)NC4CCCCC4)cc3C(=O)N([C@H](C)CO)C[C@@H]2C)cc1 | . | . | . | - | . | . | . | . | .
CCn1c(=NC(=O)c2cccc(N3C(=O)CCC3=O)c2)sc2c(C)ccc(OC)c21 | - | - | - | - | - | - | . | . | .
N#C/C(=C\c1c(N(Cc2ccccc2)Cc2ccccc2)nc2ccccn2c1=O)C(N)=O | - | 56 | - | . | - | - | - | - | .
COc1ccc(NC(=O)COC(=O)c2cc3c(s2)CCC3)cc1 | - | 57 | - | - | - | 66 | 63 | - | -
CC1CCCC(NC(=O)C2CCN(S(=O)(=O)c3cccc4nonc34)CC2)C1C (stereo not given) | - | 69 | - | - | - | - | - | - | .
COc1ccc(C2C(=O)c3ccccc3C2=O)cc1 | - | - | - | - | - | - | . | . | .
O=C(CSc1ncnc2ccccc12)Nc1ccc2c(c1)OCCO2 | - | - | - | - | - | - | . | . | .
CC1CCC(C(C)C)C(OCC(O)CN2CCN(Cc3ccccc3)CC2)C1 (stereo not given) | - | - | - | . | - | - | . | . | .
Cc1ccc(S(=O)(=O)CCC(=O)N2CCN(c3ccc([N+](=O)[O-])cc3)CC2)cc1 | - | 59 | - | - | - | - | - | - | .
O=C(NS(=O)(=O)c1ccccc1)c1cccc(Br)c1 | - | 62 | - | - | - | - | - | - | .
CC(C)(C)C(=O)Nc1scc(-c2ccc(-c3ccccc3)cc2)c1C(=O)O | - | - | - | - | - | - | . | . | .
COc1ccc(CNC(=O)C2CCC(CNS(=O)(=O)c3cccs3)CC2)cc1 (stereo not given) | - | - | - | - | - | - | . | . | .
O=C1NC(=Nc2ccccc2)S/C1=C\c1cccs1 | - | 97.1 | - | - | - | - | - | - | .
Cc1ccc2c(CSc3nnnn3C)cc(=O)oc2c1 | - | - | - | - | - | - | . | . | .
COc1ccccc1N1CCN(C(=O)c2cc3c(s2)CCC3)CC1 | - | 85 | - | . | - | - | - | - | .
Cc1ccc(C(=O)NCc2ccco2)cc1S(=O)(=O)Nc1cccc(C)c1C | - | - | - | . | - | - | . | . | .
C[N+]1(C)CC2([N+](=O)[O-])CC=C(Oc3ccccc3)C([N+](=O)[O-])(C2)C1 (stereo not given) | - | 97 | - | . | - | - | 87 | - | -
O=C(/C=C/c1ccc(NC(=O)c2ccccc2-c2ccccc2C(=O)O)cc1)c1ccccc1 | - | - | - | - | - | - | . | . | .
CC(C)CCOc1ccc(C(=O)N2CCN(c3ncccn3)CC2)cc1 | - | - | - | - | - | - | . | . | .
CC(C)OC(=O)c1c(N)sc2c1CCCC2 | - | - | - | . | - | - | . | . | .
CC(=O)Nc1ccc(S(=O)(=O)NCCN2CCNC2=O)cc1Cl | - | - | - | - | - | - | - | - | .
SMILES | SUMO1-SIM PPI | Scp1 inh | STEP inh | Casp6 inh | LMPTP inh | DNMT1 inh | Scp1 confirm | MG interference | Scp-1 Tm shift
COc1ccc(/C=C2\S/C(=N/S(=O)(=O)c3cccs3)NC2=O)cc1 | - | - | - | - | - | - | . | . | .
COc1ccc(NS(=O)(=O)c2ccc(N3CCOCC3)c(NC(=O)c3ccc(F)cc3)c2)cc1 | - | - | - | - | - | - | . | . | .
Cc1noc(C)c1NC(=O)N(C)C[C@@H]1Oc2c(NC(=O)c3ccncc3)cccc2C(=O)N([C@H](C)CO)C[C@@H]1C | - | 94 | - | - | - | - | 66 | - | -
N#CCCn1cc(C(=O)Nc2cccc(C(=O)O)c2)c(-c2ccc(Cl)cc2)n1 | - | - | - | - | - | - | . | . | .
N#CCC(=O)N/N=C/c1ccc(Sc2nc3ccccc3s2)o1 | - | 99 | - | . | - | - | 81 | - | 8.1
Cc1cccc(C(=O)NNC(=O)c2ccc(-c3ccccc3)cc2)c1 | - | 70 | - | . | - | - | 73 | - | -
NNC(=O)Cn1c(-c2ccccc2)cc(=O)n2ncnc12 | - | 69 | - | - | - | - | - | - | .
O=C(CN1C(=O)C(c2ccc(F)cc2)=NC12CCCC2)Nc1ccc(F)cc1 | - | - | - | - | - | - | . | . | .
Cc1ccc(S(=O)(=O)N2CCN(C(=O)c3cccc(-n4cccc4)c3)CC2)cc1 | - | 86 | - | - | - | - | 43 | - | -
C[C@H](CO)N1C[C@H](C)[C@@H](CN(C)Cc2ccc(C(=O)O)cc2)Oc2c(NC(=O)c3ccncc3)cccc2C1=O | - | 54 | - | - | - | - | - | - | .
CC1CCC(NC(=O)C2CCN(S(=O)(=O)c3ccc4nc5c(c(C(=O)O)c4c3)CC(C)CC5)CC2)CC1 (stereo not given) | - | - | - | - | - | - | . | . | .
Cc1cccc(C(=O)N2CCCC(c3nc(-c4ccc(C)o4)no3)C2)c1 (stereo not given) | - | - | - | - | - | - | . | . | .
